The values below come from PubChem BioAssay.

One may read the viability as a read-out of living cells in per cent, often relative to untreated cells. Usually inhibition stands for the change of the read-out against control, counted positive when it falls.

Molecules are shown by their SMILES. Calls of active or inactive are those of the source. Rule as the data show it, unless noted: active = inhibition above about 30%; inactive = the rest.

Assay [1] is described as follows: HUVEC growth inhibition – cell-based, human, primary screen (AID 575;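 active = viability at or below 30% in both replicate assays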;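 also: 100% = median of untreated cell wells with 0.1% DMSO on each plate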). The note with it: HUVEC proliferation, CellTiter-Glo luminescence, 72 h; at 10 µM; stronger effect = lower value. In outline: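 Test system: primary human umbilical vein endothelial cells; medium: endothelial basal medium with 2% FBS plus growth supplements; dosing: 10 µM compound only; times: 72 h treatment at 37 °C; signal: CTG luminescence; read-out: % viability relative to median vehicle-well signal on each plate; control set: vehicle and MePR control wells; plate: 384-well, collagen-coated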
In general terms: In ATP-based viability assays light output follows the ATP content of the culture.

Assay [2] is described as follows: growth inhibitors of H69AR lung tumor, primary screen, human, duplicate replicates (AID 580;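 active = viability at or under a set limit in both replicates, limit being median viability minus 3 SD, cut at about 48% in these data, passing the limit was not always enough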;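 also: 100% = mean luminescence of untreated wells and 0% = no signal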). The note with it: H69AR lung tumor cells viability, ATP luminescence, 72 h; at 10 µM; stronger effect = lower value.
Assay [3] is described as follows: reversal of MRP1-mediated doxorubicin resistance, pilot screen, H69AR cells, doxorubicin co-treatment (AID 601;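 active = viability loss from added drug above about 55%, and viability with drug at most 40%, in both replicates, limit read from the data, passing the limit was not always enough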). As to conditions: CellTiter-Glo, 72 h, at 10 µM; for differential viability (reversal): stronger effect = higher value.
Assay [4] in a line: 384-well plate pilot, post-Golgi transport modulator project, inhibition of yeast transport mutant growth (AID 636; in the data active = inhibition above about 31%). As to conditions: absorbance 615 nm, about 18 h, stronger effect = higher value.
Assay [5] is described as follows: growth suppression of yeast trafficking mutant, preliminary HTS, modulators of trafficking downstream of Golgi apparatus project, 1536-format plate, OD 615 nm (AID 637). The note with it: yeast transport mutant growth, absorbance 615 nm, 18 h; stronger effect = higher value.
Setting [6] is: H69AR cells + 2 uM doxorubicin, measured here: viability with 2 uM doxorubicin, stronger effect = lower value.
Where [7] appears, read: H69AR cells, compound alone cytotoxicity.

For `O=C1C2C3C=CC(C3)C2C(=O)N1CNc1ccc(O)cc1` (stereo not drawn), the viability is 93.7% (inactive) in assay [1], 90.7% (inactive) in assay [2], 102% in assay [3] (setting [6]) and 90.7% in assay [3] (setting [7]). Further, in assay [3] (H69AR cells + 2 uM doxorubicin), the differential viability (reversal) was -11.8% (inactive). Moreover, the results for the inhibition in assay [4] and in assay [5] were 0.13% (inactive) and -4.6% (inactive), respectively.

Regarding `O=C(CN1c2cccc3cccc(c23)S1(=O)=O)N1CCOCC1`, the viability is 105% (inactive) in assay [1], 92.5% (inactive) in assay [2], 93.4% in assay [3] (setting [6]) and 92.5% in assay [3] (setting [7]). Also, the differential viability (reversal) in assay [3] (H69AR cells + 2 uM doxorubicin) is -0.865% (inactive). In addition, the inhibition in assay [4] is -3.2% (inactive); in assay [5], 0.16% (inactive).

`CCOc1ccccc1Nc1nc2ccccc2[nH]1`: the viability is 92.7% (inactive) in assay [1], 94.2% (inactive) in assay [2], 92.3% in assay [3] (setting [6]) and 94.2% in assay [3] (setting [7]). The differential viability (reversal) in assay [3] (H69AR cells + 2 uM doxorubicin) is 1.97% (inactive). The results for the inhibition in assay [4] and in assay [5] were 0.91% (inactive) and -6.03% (inactive), respectively.

Regarding `Nc1ccc(Sc2nnnn2-c2ccccc2)c(Cl)c1`, the viability was 101% (inactive) in assay [1], 92% (inactive) in assay [2], 102% in assay [3] (setting [6]) and 92% in assay [3] (setting [7]). The differential viability (reversal) in assay [3] (H69AR cells + 2 uM doxorubicin) was -9.96% (inactive). The inhibition was -6.32% (inactive) in assay [4] and -2.06% (inactive) in assay [5].

For the compound `CN(C)c1oc(-c2ccccc2Cl)nc1C#N`, the viability in assay [1] is 56.5% (inactive); in assay [2], 94.9% (inactive); in assay [3] (setting [6]), 78.1%; in assay [3] (setting [7]), 94.9%. Also, in assay [3] (H69AR cells + 2 uM doxorubicin), the differential viability (reversal) was 16.8% (inactive). The inhibition is -3.33% (inactive) in assay [4] and 3.97% (inactive) in assay [5].

Regarding `O=C(Cc1c[nH]c2ccccc12)N1CCc2ccccc21`, the viability in assay [1] is 88.9% (inactive); in assay [2], 80.7% (inactive); in assay [3] (setting [6]) it was 67.5%; in assay [3] (setting [7]), 80.7%. Further, the differential viability (reversal) in assay [3] (H69AR cells + 2 uM doxorubicin) was 13.1% (inactive). The inhibition in assay [4] was -2.99% (inactive); in assay [5], -2.86% (inactive).

Take `COC(=O)c1cc(-c2c(C)nn(-c3ccccc3)c2C)n[nH]1`: the viability in assay [1] is 97.8% (inactive); in assay [2], 101% (inactive); in assay [3] (setting [6]) it was 104%; in assay [3] (setting [7]) it was 101%. The differential viability (reversal) in assay [3] (H69AR cells + 2 uM doxorubicin) is -2.79% (inactive). The inhibition is -2.63% (inactive) in assay [4] and -4.76% (inactive) in assay [5].

`CSc1ccccc1NC(=O)CN(Cc1ccccc1)S(C)(=O)=O`: the viability is 82.7% (inactive) in assay [1], 93.1% (inactive) in assay [2], 85.2% in assay [3] (setting [6]) and 93.1% in assay [3] (setting [7]). For the same compound, the differential viability (reversal) in assay [3] (H69AR cells + 2 uM doxorubicin) is 7.95% (inactive). The inhibition in assay [4] is -0.78% (inactive); in assay [5] it was 10.6% (inactive).

On to `CN1CCN(C(=O)c2ccccc2N(Cc2ccccc2)S(C)(=O)=O)CC1`, for which the viability in assay [1] was 93.3% (inactive); in assay [2] it was 91.6% (inactive); in assay [3] (setting [6]) it was 84.9%; in assay [3] (setting [7]), 91.6%. In assay [3] (H69AR cells + 2 uM doxorubicin), the differential viability (reversal) is 6.72% (inactive). For the same compound, the inhibition is -6.1% (inactive) in assay [4] and -6.35% (inactive) in assay [5].

Turning to `c1ccc2c(c1)c1c3n2CCNC3CCC1` (stereo not drawn), the viability was 91.1% (inactive) in assay [1], 91.4% (inactive) in assay [2], 86.7% in assay [3] (setting [6]) and 91.4% in assay [3] (setting [7]). Also, in assay [3] (H69AR cells + 2 uM doxorubicin), the differential viability (reversal) was 4.74% (inactive). In addition, the values for the inhibition in assay [4] and in assay [5] were -4.13% (inactive) and 0% (inactive), respectively.

As to `COc1cccc(C(=O)Nc2cc(NC(=O)c3ccco3)ccc2OC)c1`, the viability in assay [1] was 69.1% (inactive); in assay [2], 80.6% (inactive); in assay [3] (setting [6]), 77.8%; in assay [3] (setting [7]), 80.6%. In addition, the differential viability (reversal) in assay [3] (H69AR cells + 2 uM doxorubicin) was 2.75% (inactive). The inhibition in assay [4] was -3.64% (inactive); in assay [5], -2.22% (inactive).

With `CC(C)OC(=O)CSc1nnc(-c2ccccn2)n1-c1ccccc1`, the viability in assay [1] was 87.3% (inactive); in assay [2], 92.1% (inactive); in assay [3] (setting [6]), 94.8%; in assay [3] (setting [7]), 92.1%. Besides, the differential viability (reversal) in assay [3] (H69AR cells + 2 uM doxorubicin) is -2.68% (inactive). Besides, the inhibition in assay [4] was -1.87% (inactive); in assay [5] it was -9.52% (inactive).

Regarding `COCc1[nH]nc2c1C(C1C=CCCC1)C(C#N)=C(N)O2` (stereo not drawn), the viability was 68.9% (inactive) in assay [1], 94.6% (inactive) in assay [2], 98.8% in assay [3] (setting [6]) and 94.6% in assay [3] (setting [7]). In assay [3] (H69AR cells + 2 uM doxorubicin), the differential viability (reversal) is -4.19% (inactive). The inhibition in assay [4] is -2.5% (inactive); in assay [5], -1.11% (inactive).

As to `COc1ccc(S(=O)(=O)N2CCN(Cc3ccc(Cl)cc3)CC2)cc1`, the viability was 90.7% (inactive) in assay [1], 97% (inactive) in assay [2], 90.3% in assay [3] (setting [6]) and 97% in assay [3] (setting [7]). The differential viability (reversal) in assay [3] (H69AR cells + 2 uM doxorubicin) is 6.67% (inactive). Besides, the inhibition in assay [4] was -0.4% (inactive); in assay [5], -3.81% (inactive).

In the case of `CCCCC(CC)Cn1c2nc3ccccc3nc2c2c(=N)oc(C)nc21` (stereo not drawn), the viability was 3.36% (active) in assay [1], 1.91% (active) in assay [2], 2.24% in assay [3] (setting [6]) and 1.91% in assay [3] (setting [7]). Further, the differential viability (reversal) in assay [3] (H69AR cells + 2 uM doxorubicin) is -0.33% (inactive). The results for the inhibition in assay [4] and in assay [5] were -2.63% (inactive) and 1.59% (inactive), respectively.

On to `CCOc1ccc(NC(=O)c2ccncc2)cc1`, for which the viability is 112% (inactive) in assay [1], 99.9% (inactive) in assay [2], 88.5% in assay [3] (setting [6]) and 99.9% in assay [3] (setting [7]). In addition, in assay [3] (H69AR cells + 2 uM doxorubicin), the differential viability (reversal) is 11.4% (inactive). Further, the results for the inhibition in assay [4] and in assay [5] were -2.89% (inactive) and -0.63% (inactive), respectively.

With `CCCCNC(=O)C(C#N)c1nc2ccccc2nc1N1CCCC1` (stereo not drawn), the viability in assay [1] was 89.2% (inactive); in assay [2], 100% (inactive); in assay [3] (setting [6]) it was 102%; in assay [3] (setting [7]), 100%. Besides, in assay [3] (H69AR cells + 2 uM doxorubicin), the differential viability (reversal) is -1.2% (inactive). The inhibition in assay [4] was -4.93% (inactive); in assay [5], -4.29% (inactive).

As to `Cc1c(O)c(CN2CCCCC2)cc2c3c(c(=O)oc12)CCC3`, the viability is 103% (inactive) in assay [1], 82.2% (inactive) in assay [2], 82.8% in assay [3] (setting [6]) and 82.2% in assay [3] (setting [7]). Further, in assay [3] (H69AR cells + 2 uM doxorubicin), the differential viability (reversal) was -0.59% (inactive). The values for the inhibition in assay [4] and in assay [5] were -6.84% (inactive) and 5.08% (inactive), respectively.

Regarding `O=C(O)C1CC=CCC1C(=O)Nc1cccc(C(=O)N2CCCCC2)c1` (stereo not drawn), the viability in assay [1] is 107% (inactive); in assay [2], 91.9% (inactive); in assay [3] (setting [6]), 84.2%; in assay [3] (setting [7]) it was 91.9%. The differential viability (reversal) in assay [3] (H69AR cells + 2 uM doxorubicin) was 7.67% (inactive). In addition, the inhibition in assay [4] was -5.2% (inactive); in assay [5] it was 9.21% (inactive).
